Measurements pooled from the literature.
Protocols differ between the studies behind these lines.
Target: Fibroblast growth factor receptor 4 (FGFR4, Homo sapiens, UniProt P22455)

The remaining signal of `N#CCCc1ccc2c(c1)-c1[nH]c3ccc([N+](=O)[O-])cc3c1CC(=O)N2` is reported as 89.1% (cell-free assay; 0.5 µM).
`Cc1cc(-n2nc(Cc3cc(F)cc(C(F)(F)F)c3)nc2C)ccc1C(N)=O` gave a remaining binding of 100% (cell-free assay; competition with immobilised ligand; 1 µM).
With `CC(C)(O)[C@H]1CC[C@H](Nc2ccc3ncc(-c4cccc(C(F)(F)F)c4)n3n2)CC1` the remaining activity was 108% (enzyme activity; inhibitor; 1 µM).
The inhibition of `COc1cc2ncnc(Nc3ccc(Oc4ccccc4)c(C)c3C)c2cc1OC` is reported as -1% (enzyme activity; inhibitor; 1 µM).
The remaining activity of `CCN(CC)c1ccc(C2=NNC(=O)CC2C)cc1[N+](=O)[O-]` (centres unmarked) is reported as 93% (enzyme activity; inhibitor; 10 µM).
`CNC(=O)c1cc(Oc2ccc(NC(=O)Nc3ccc(Cl)c(C(F)(F)F)c3)cc2)ccn1` has an inhibition of 47% (enzyme activity; inhibitor; 10 µM).
The remaining activity of `CC(C)(C)c1nc2c(s1)c1nc(N)ncc1c1ccc(NS(=O)(=O)c3c(F)cccc3F)c(F)c12` is reported as 104% (enzyme activity; inhibitor; radiometric; 1 µM).
For `Cc1ccc(C(=O)Nc2ccc(CN3CCN(C)CC3)c(C(F)(F)F)c2)cc1C#Cc1cnc2cccnn12`, the remaining signal was 49% (cell-free assay; 23.5 nM).
For `O=C(N1CCS(=O)(=O)CC1)N1C[C@H](c2ccc(OC(F)(F)F)cc2)C[C@H](c2nc(C3CC3)no2)C1`, the remaining binding was 100% (cell-free assay; competition with immobilised ligand; 1 µM).
`CC/C(=N\NC(=O)NCc1cccc(O)c1)c1ccc(O)c(C)c1O` gave an inhibition of 3.3% (enzyme activity; inhibitor; 0.1 µM).
`Cc1ccc(Nc2nccc(N(C)c3ccc4c(C)n(C)nc4c3)n2)cc1S(N)(=O)=O` has a remaining signal of 68.3% (cell-free assay; 0.5 µM).
For `CCN(CC)CCNC(=O)c1c(C)[nH]c(/C=C2\C(=O)Nc3ccc(F)cc32)c1C`, the inhibition was -11% (enzyme activity; inhibitor; 0.3 µM).
`Cc1cnc(NC2CCOCC2)nc1-n1cnc(C(=O)NC(CN)c2cc(F)cc(Cl)c2)c1` (centres unmarked) gave a remaining activity of 105% (enzyme activity; inhibitor; radiometric; 1 µM).
With `CCCCN(CCCC)C(=O)CN1C[C@H](c2cc(OC)c3c(c2)OCO3)[C@@H](C(=O)O)[C@@H]1CC(C)(C)CCC` the remaining binding was 100% (cell-free assay; competition with immobilised ligand; 1 µM).
`Cc1ccc(C(=O)NCc2ccsc2)cc1C#Cc1cn(C(C)C)c2ncnc(N)c12` has an activity vs control of 99% (enzyme activity; inhibitor; 1 µM).
With `CS(=O)(=O)N1CCCC(NC(=O)[C@H](CCC2CCCCC2)NC(=O)c2ccc(CNC(=O)c3cnc4ccccn34)cc2)C1` (some centres unmarked) the remaining binding was 100% (cell-free assay; competition with immobilised ligand; 0.1 µM).
The remaining signal of `COc1ccc(COc2ccc(Cc3cnc(N)nc3N)cc2OC)cc1` is reported as 99.7% (cell-free assay; 0.5 µM).
For `Cn1cc(Cl)c2c(Oc3c(F)cc(Nc4cc(Cl)nc(N)n4)cc3F)ccnc21`, the remaining binding was 86% (cell-free assay; competition with immobilised ligand; 0.1 µM).
The inhibition of `CNc1cccc2cc(C(=O)Nc3ccc(C(=O)O)cc3)c(=O)[nH]c12` is reported as 2.6% (enzyme activity; inhibitor; 10 µM).
With `NS(=O)(=O)c1cc(NC(=O)C2(c3ccccc3Cl)CC2)ccc1Oc1cccc(Cl)c1` the remaining binding was 100% (cell-free assay; competition with immobilised ligand; 1 µM).
`O=C(Nc1cnn(-c2csc(C(=O)NC3COC3)c2)c1)Nc1ccccc1Cl` gave a remaining activity of 88.2% (enzyme activity; inhibitor; 5 µM).
The remaining binding of `CN(C)C(=O)Cn1cc(-c2nc(C3(c4ccc(-c5cnc(N)nc5)cc4)CC3)no2)cn1` is reported as 100% (cell-free assay; competition with immobilised ligand; 1 µM).
With `Cc1cc(NC(=O)c2cccc3cc(-c4cccc5[nH]nc(N)c45)ccc23)ccc1F` the activity vs control was 101% (enzyme activity; inhibitor; 0.1 µM).
